This is a sample that favours compounds with a hit; in the whole collection about 2.6% have one here.
Rin1 Abl inh: inhibitors of Rin1-Abl protein binding, primary screen, biochemical, TR-FRET | Tyrosine-protein kinase ABL1 (Homo sapiens) + Ras and Rab interactor 1 (Homo sapiens), … | inhibition, % at 7.35 µM | actives 0.4% (n = 360,000) | AID 588664, 2011; in the data active = inhibition above about 5%, passing the limit was not always enough
Target sequence (P00519 whole entry, looked up): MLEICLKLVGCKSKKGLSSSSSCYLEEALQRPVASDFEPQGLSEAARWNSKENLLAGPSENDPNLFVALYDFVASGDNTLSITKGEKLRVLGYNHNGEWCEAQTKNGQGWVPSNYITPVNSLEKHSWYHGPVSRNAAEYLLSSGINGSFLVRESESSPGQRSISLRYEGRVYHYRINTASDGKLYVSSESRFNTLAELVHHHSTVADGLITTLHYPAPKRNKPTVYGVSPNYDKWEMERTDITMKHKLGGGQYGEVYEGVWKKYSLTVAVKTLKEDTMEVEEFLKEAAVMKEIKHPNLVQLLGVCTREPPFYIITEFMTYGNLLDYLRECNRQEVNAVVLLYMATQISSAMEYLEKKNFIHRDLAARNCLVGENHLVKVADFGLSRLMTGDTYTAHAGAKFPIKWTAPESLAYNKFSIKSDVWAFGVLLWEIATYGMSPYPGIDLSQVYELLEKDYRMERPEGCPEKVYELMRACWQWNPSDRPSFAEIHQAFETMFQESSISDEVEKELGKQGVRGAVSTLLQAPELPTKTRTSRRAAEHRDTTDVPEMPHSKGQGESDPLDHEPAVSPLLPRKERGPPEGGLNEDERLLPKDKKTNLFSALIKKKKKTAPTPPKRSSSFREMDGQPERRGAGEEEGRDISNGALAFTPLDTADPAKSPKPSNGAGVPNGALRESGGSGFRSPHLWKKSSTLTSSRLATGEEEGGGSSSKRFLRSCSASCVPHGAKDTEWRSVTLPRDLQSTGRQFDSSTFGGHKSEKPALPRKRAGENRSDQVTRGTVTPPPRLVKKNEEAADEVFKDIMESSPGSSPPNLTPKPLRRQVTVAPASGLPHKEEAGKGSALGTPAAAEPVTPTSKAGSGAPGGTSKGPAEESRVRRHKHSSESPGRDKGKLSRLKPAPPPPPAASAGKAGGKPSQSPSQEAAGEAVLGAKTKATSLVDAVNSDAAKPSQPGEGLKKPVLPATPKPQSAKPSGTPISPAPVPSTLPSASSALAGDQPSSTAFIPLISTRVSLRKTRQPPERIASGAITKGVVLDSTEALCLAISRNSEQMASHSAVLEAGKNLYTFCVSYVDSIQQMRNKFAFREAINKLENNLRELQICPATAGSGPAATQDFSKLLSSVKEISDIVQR
Target sequence (Q13671 whole entry, looked up): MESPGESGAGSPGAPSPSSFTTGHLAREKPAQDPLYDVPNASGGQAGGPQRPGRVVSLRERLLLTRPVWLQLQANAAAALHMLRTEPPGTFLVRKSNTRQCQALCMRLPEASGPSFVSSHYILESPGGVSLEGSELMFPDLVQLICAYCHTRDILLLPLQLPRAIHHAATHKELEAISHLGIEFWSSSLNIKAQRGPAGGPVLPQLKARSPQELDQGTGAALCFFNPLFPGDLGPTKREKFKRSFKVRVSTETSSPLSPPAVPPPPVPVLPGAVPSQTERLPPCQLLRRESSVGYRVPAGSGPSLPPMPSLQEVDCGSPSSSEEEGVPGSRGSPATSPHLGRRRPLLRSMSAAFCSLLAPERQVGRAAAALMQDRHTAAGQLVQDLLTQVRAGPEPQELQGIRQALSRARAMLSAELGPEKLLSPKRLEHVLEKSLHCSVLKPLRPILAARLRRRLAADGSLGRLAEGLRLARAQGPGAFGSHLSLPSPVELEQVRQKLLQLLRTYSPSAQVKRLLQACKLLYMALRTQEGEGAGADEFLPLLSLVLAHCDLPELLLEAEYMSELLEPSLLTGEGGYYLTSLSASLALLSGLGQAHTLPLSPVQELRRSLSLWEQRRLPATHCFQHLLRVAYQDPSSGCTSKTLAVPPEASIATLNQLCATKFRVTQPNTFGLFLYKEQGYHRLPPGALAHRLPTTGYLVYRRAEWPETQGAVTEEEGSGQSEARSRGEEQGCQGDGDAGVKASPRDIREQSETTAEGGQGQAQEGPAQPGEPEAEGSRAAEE
T cell HTS: modulators of CD8 T cell-vesicle binding, primary screen, mouse 2C CD8+ T cells, flow cytometry; AID 2052, 2009; 2C CD8+ T cell-vesicle binding; stronger effect = lower value; actives 0.068% (n = 330,000); response (vesicle binding), % at 7 µM;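 active = response, share of CD8 T cells binding vesicles, and their 90th percentile fluorescence all below set limits, cut at about 80% in these data, passing the limit was not always enough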;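 also: values below 100% mean blocked vesicle binding to the CD8+ T cells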
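Also added: QL9-peptide-loaded Drosophila micro-vesicles bearing Ld, ICAM-1 and B7-1; Test system: purified 2C TCR transgenic mouse naive CD8+ T cells; Measured by: cytometric PE anti-B7-1 and Alexa647 anti-CD8 signals after 1% paraformaldehyde fixation; Timing: binding step 1.5 h, 37 °C, antibody labelling 20 min, ice.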
Myeloid diff MLP: induction of myeloid progenitor differentiation, primary screen, cell-based, flow cytometry, MLPCN library. ER-HoxA9 myeloid progenitors, lysozyme-GFP differentiation. AID 624256, 2012. calls only at 10 µM. actives 1% (n = 360,000);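 active = normalized GFP-positive differentiation at or above the plate's own cutoff, the solvent-only control mean plus 3 SD; inconclusive = no clear call, values can overlap the other calls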;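 also: cells exposed to compound for four days before flow analysis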
SKN-1 block: suppressors of acrylamide-induced Pgst-4::GFP reporter in worms, primary screen, SKN-1 inhibitor project, whole organism, uHTS, GFP/RFP fluorescence ratio, strain VP596; C. elegans VP596 Pgst-4::GFP/RFP ratio, 24 h; inhibition, % at 21.8 µM; actives 0.49% (n = 360,000); AID 624304, 2012;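 active = interference check ratio from 0.5 to 1.5 plus GFP to RFP signal ratio inhibition reaching or exceeding a fixed threshold, cut at about 30% in these data, passing the limit was not always enough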
GRK2 inh: compounds blocking aptamer binding on GRK2 – biochemical, human GRK2, bead flow cytometry, HTS, primary screen. AID 488847, 2010. actives 0.59% (n = 330,000). Beta-adrenergic receptor kinase 1 (Homo sapiens), P25098. inhibition of aptamer binding, % at 10 µM. FAM-aptamer displacement from GRK2;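 active = inhibition of aptamer binding above 40%, roughly 3 SD of noise, on plates passing a quality check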;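 also: median bead fluorescence of bound FAM aptamer so fluorescent compounds give negative values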
Rce1 inh: yeast Rce1p protease inhibitors, primary screen, biochemical, fluorescence, cell-free homogeneous | actives 0.27% (n = 290,000) | yeast membranes, quenched prenylated peptide cleavage fluorescence | calls only;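 active = fall in fluorescence gain of 50% or more versus controls, with final raw signal at or below 3038400; inconclusive = same 50% fall but final raw signal above 3038400; inactive = fall in fluorescence gain under 50%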
Each line names hits and unclear results; the compound was inactive in the other large screens.

Cc1ccc2c(c1)NC(=O)C(CC(=O)NCCCN1CCN(c3cc(Cl)ccc3C)CC1)O2 (centres undefined)	Myeloid diff MLP active
COc1cccc(NC(=O)NC2(C(F)(F)F)Oc3ccccc3O2)c1	none
CCCCOC(=O)C1=C(C)NC(=O)NC1c1ccccc1 (centres undefined)	none
COc1ccc(NC(=O)Nc2ccc3c(c2)C(=O)N([C@H](C)CO)C[C@H](C)[C@@H](CN(C)C(=O)Nc2ccc(OC)cc2)O3)cc1	none (no result: Rce1 inh)
CC(C)CCNC(=O)NC(=O)COc1ccccc1C#N	SKN-1 block 38
CC(C)CCNC(=O)NC(=O)COC(=O)/C=C/c1cccc([N+](=O)[O-])c1	Myeloid diff MLP active
CCC1CCCCN1c1nc(-c2ccncc2)nc2ccccc12 (centres undefined)	none
CCOC(=O)/C(C#N)=C/C=C1\C=Cc2ccccc2N1CC	Myeloid diff MLP active
NNC(=O)c1csc(-c2ccc(C(F)(F)F)cc2Cl)n1	Myeloid diff MLP active
N#CC(C#N)=C(N)/C(C#N)=C/c1cc(O)c(O)c(O)c1	SKN-1 block 93 (no result: Rce1 inh)
Cc1ccc2[nH]c3c(c2c1)CN(C(=O)CN1CC(C)OC(C)C1)CC3 (centres undefined)	Myeloid diff MLP active (no result: Rce1 inh)
COC(=O)c1cc(NC(=O)CC2SCCNC2=O)cc(C(=O)OC)c1 (centres undefined)	none (no result: Rce1 inh)
COc1cccc(-c2csc(N3CCN(C(=O)NC45CC6CC(CC(C6)C4)C5)CC3)n2)c1	Rce1 inh active
Cc1nc2c(cnn2-c2ccccc2Cl)c(=O)n1-c1ccc(N2CCC(C)CC2)cc1	Myeloid diff MLP active
COc1ccc(NC(=O)Nc2ccc(O)c3ccccc23)cc1	T cell HTS 37 (no result: Rin1 Abl inh, Myeloid diff MLP, SKN-1 block)
CC(=O)c1ccc(OC(=O)c2ccc(-n3nc(C)cc3C)cc2)cc1	none (no result: Myeloid diff MLP)
Cc1cc2cc(CNC(=O)CCC(=O)O)ccc2n1C	SKN-1 block 38
CCOC(=O)[C@]12CCC=C1N(Cc1ccc(Cl)cc1Cl)C(=O)[C@H](CC(=O)NCc1ccccc1)C2	none (no result: Rin1 Abl inh, T cell HTS, GRK2 inh, Rce1 inh)
O=C1CCSc2c1ccc1ccccc21	Myeloid diff MLP active (no result: T cell HTS, GRK2 inh, Rce1 inh)
CCOC(=O)Cc1nn2c(=O)cc(C)nc2s1	Myeloid diff MLP active
C/C(CC(=O)Nc1ccc(OCc2ccccc2)cc1)=N\NC(=O)C(=O)Nc1ccc(C)c(Cl)c1	SKN-1 block 38.2
CC(C)CNC(=O)c1cccc2c(-c3cccc(C(N)=O)c3)coc12	none (no result: T cell HTS, GRK2 inh, Rce1 inh)
Cc1cn([C@H]2C[C@H](O)[C@@H](/C=C/C(=O)NCCc3ccc4ccccc4c3)O2)c(=O)[nH]c1=O	none (no result: T cell HTS, GRK2 inh, Rce1 inh)
CCn1ccnc1CN1CCN(CCC(C)C)C(CCO)C1 (centres undefined)	none
O=C(NCCCN1CCOCC1)c1cc(S(=O)(=O)N2CCCCC2)ccc1Cl	none (no result: T cell HTS, GRK2 inh, Rce1 inh)
O=C(/C=C/c1ccco1)N1CCN(S(=O)(=O)c2ccccc2)CC1	GRK2 inh 78 (no result: Rce1 inh)
COc1ccc(CCN(C)c2ccc(S(=O)(=O)N3CCCC3)cc2[N+](=O)[O-])cc1OC	none
O=C(CNC(=O)c1cccc(Cl)c1)NCC(c1cccs1)N1CCOCC1 (centres undefined)	none (no result: Rce1 inh)
COC(=O)c1c(NC(=O)c2ccccc2N(C)S(=O)(=O)c2ccccc2)sc2c1CCCC2	Myeloid diff MLP active (no result: T cell HTS, GRK2 inh)
COc1ccc(NC(=O)N2CCCc3cc(C)ccc32)c(OC)c1	none
CC(C)OCCCN(C)C1CCN(S(=O)(=O)c2ccc(-c3cc(C(F)(F)F)no3)s2)CC1	Myeloid diff MLP active
CCOc1ccccc1NC(=O)CCC(=O)O	none
COc1ccccc1CC(=O)Nc1ccc2c(C)cc(=O)oc2c1	Rce1 inh active
C[C@H](CO)N1C[C@H](C)[C@@H](CN(C)C(=O)Nc2ccc(F)cc2)Oc2ccc(NS(C)(=O)=O)cc2C1=O	Myeloid diff MLP active (no result: Rce1 inh)
CC1(C)CC(N2CCCCC2)=CC(=[N+]2CCCCC2)C1	Myeloid diff MLP active
CSc1ccc(-c2nnn(Cc3ccc(Br)cc3)n2)cc1	SKN-1 block 36.1
CCN(CC)S(=O)(=O)c1ccc2[nH]c(=O)cc(C(=O)NCc3ccccc3)c2c1	none (no result: Rce1 inh)
Cc1ccc(-n2cc(CN3CCC(CO)(Cc4cccc(C(F)(F)F)c4)CC3)cn2)cc1	Myeloid diff MLP active
N#C/C(=C/c1ccc(N2CCOCC2)o1)C(=O)Nc1ccccc1	Myeloid diff MLP active (no result: T cell HTS, GRK2 inh)
CSc1nc(O)c(/C=C2\C=Nc3ccccc32)[nH]1	none
Cc1nc2ncnn2c(N2CCN(C(c3ccccc3)c3ccccc3)CC2)c1C	none
COC(=O)c1ccc(C(=O)N2CCCC(N3CCN(c4ccccc4)CC3)C2)nc1 (centres undefined)	none
COc1ccccc1CNc1ccc2c(c1)CCC2	Myeloid diff MLP active
CCc1noc(C)c1C(=O)N1CCN(c2cccc(Cl)c2)CC1	none (no result: T cell HTS, GRK2 inh, Rce1 inh)
CN1/C(=C/C=C(C#N)C#N)C=Cc2ccccc21	Myeloid diff MLP active
CCN1/C(=C2/SC(=S)N(NC(C)=O)C2=O)Sc2ccccc21	none
O=C(c1ccco1)N(CCC(c1ccccc1)c1ccco1)Cc1ccc(F)cc1 (centres undefined)	Myeloid diff MLP active
CC1(C(=O)NS(=O)(=O)c2ccccc2)CCN1C(=O)CC1CC1 (centres undefined)	none (no result: T cell HTS, GRK2 inh, Rce1 inh)
CCN1CCN(CC(O)COc2ccc3c(C)cc(=O)oc3c2)CC1 (centres undefined)	Rce1 inh active
CCCC1=C(C(=O)OCC)C(c2ccco2)C(C#N)=C(N)O1 (centres undefined)	none
Cc1nn(-c2ncc(C(F)(F)F)cc2Cl)c(=O)n1-c1ccccc1F	none
COC(=O)C1=C(CN2CCSCC2)NC(=O)NC1c1cc(C)ccc1C (centres undefined)	SKN-1 block 37
CCOC(=O)C1=C(C)N=c2sc(=Cc3cc(Cl)c(OCC(=O)O)c(OC)c3)c(=O)n2C1c1ccccc1Cl (centres undefined)	Myeloid diff MLP active (no result: T cell HTS, GRK2 inh, Rce1 inh)
Cc1ccc(S(=O)(=O)Nc2ccccc2C(=O)NCC2CCCO2)cc1 (centres undefined)	Rce1 inh active (no result: Rin1 Abl inh, Myeloid diff MLP, SKN-1 block)
COc1cc(NC(=O)CCCNC(=O)Cn2cnc3sc(C)c(C)c3c2=O)cc(OC)c1OC	none

Bioassay records from PubChem.
